PubChem BioAssay AID488897 (Broad Institute, 2010)
Inconclusive results are not listed. Active and inactive are the calls of the source.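 The calls were made as follows: active = fitted half-maximal concentration for caspase signal rise at or below the highest valid tested dose; inconclusive = flat fit at 30 to 70% of control, or poor fit; inactive = the rest.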

Columns and labels:
[1] = system: MEF A1-2A-tBid cells, caspase 3/7 luminescence, 3 h; assay: caspase activation in A1/tBid-expressing MEFs, dose response, A1 inhibitor project, cell-based, tBid as inducer, caspase 3/7 luminescence, dry powder (AID 488897)
How it was run: (§1)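 Assay system: mouse embryonic fibroblasts co-expressing A1-2A-tBid, primed by tBid. Quantity: 2500 cells per well. Detection: Caspase-Glo 3/7 luminescence. Timing: 3 h compound exposure at 37 °C, 1 h room-temperature detection. Doses: dose-response series, pin-transferred. Evaluation: caspase activation from luminescence increase. Medium: TSA added at seeding.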

[2] = as above; conditions: MEF A1-2A-tBid cells, caspase 3/7 luminescence, 3 h; at 150 µM (top of the series)
How it was run: as §1

Which AC50 [1] does the source give for `CCc1cc2c(=O)c(-c3cnn(-c4ccccc4)c3)c(C)oc2cc1OCC(=O)Nc1cccc(C)c1` here?
The AC50 was > 100 µM (inactive).

Which AC50 [1] does the source give for `Cc1cc(C(=O)CCl)c(C)n1CCc1ccc(Cl)cc1` here?
The AC50 was 8.01 µM.

For `CC(=O)N[C@H]1[C@H](O[C@H]2CC[C@@]3(C)C(CC[C@]4(C)C3CC=C3[C@@H]5CC(C)(C)CC[C@]5(C(=O)OC5OCC(O)C(O)C5O)C(O)C[C@]34C)C2(C)C)O[C@H](COC2OCC(O)C(OC3OCC(O)C(O)C3O)C2O)[C@@H](O[C@@H]2O[C@@H](C)[C@H](O)[C@@H](O)[C@H]2O[C@@H]2O[C@@H](C)[C@H](O)[C@@H](O)[C@H]2O)[C@@H]1O` (stereo partly drawn), which AC50 [1] is on record?
The AC50 was 12.2 µM.

Which AC50 [1] does the source give for `O=C(CCl)N=c1sccn1Cc1ccccc1Cl` here?
Its AC50 is 1.93 µM.

Which AC50 [1] does the source give for `CC(=O)OC(C)(C)/C=C/C(=O)[C@](C)(O)C1[C@H](O)C[C@@]2(C)C3CC=C4C(C[C@H](O)C(=O)C4(C)C)[C@]3(C)C(=O)C[C@]12C` (stereo partly drawn) here?
The AC50 was > 150 µM (inactive).

Which AC50 [1] does the source give for `Cc1cccc(CS(=O)(=O)c2ncc(Cl)c(C(=O)Nc3nnc(C(C)C)s3)n2)c1` here?
The AC50 was > 46 µM (inactive).

Which AC50 [1] does the source give for `Cc1ccc(CS(=O)(=O)c2ncc(Cl)c(C(=O)Nc3nnc(C(C)C)s3)n2)cc1` here?
Its AC50 is > 46 µM (inactive).

With `C=C1[C@@H](C)[C@H]2[C@H](Cc3ccccc3)NC(=O)[C@]23[C@H](OC(C)=O)/C=C/[C@](C)(O)C(=O)[C@@H](C)C/C=C/[C@H]3[C@@H]1O` as the molecule, how does the caspase activation [2] read?
Its caspase activation is 0.731% (inactive).

For `Nc1nc(F)nc2c1ncn2[C@@H]1O[C@H](CO)[C@@H](O)[C@H]1O`, which AC50 [1] is on record?
Its AC50 is 2.35 µM.

With `C/C1=C/C(=O)O[C@@H]2C[C@@H](CC[C@H](C)/C=C\CC1)O[C@@](O)(C1CSC(=O)N1)C2` (stereo partly drawn) as the molecule, how does the AC50 [1] read?
Its AC50 is 0.695 µM.

Which AC50 [1] does the source give for `COc1ccc(N(C(=O)CCl)C(C(=O)NCCc2ccccc2)c2cccs2)cc1Cl` (stereo not drawn) here?
The AC50 was > 150 µM (inactive).

Which AC50 [1] does the source give for `Cc1c(CCOC(=O)c2ccc(N3CCOCC3)c([N+](=O)[O-])c2)sc[n+]1CC#N` here?
Its AC50 is 16.7 µM.

With `Cc1ccc(Sc2c([N+](=O)[O-])c(=O)n(C)c3ccccc23)cc1` as the molecule, how does the AC50 [1] read?
The AC50 was 18.1 µM.

Which AC50 [1] does the source give for `Cc1cccc(NC(=O)/C(C#N)=C/c2cn(CC(=O)NCc3ccco3)c3ccccc23)c1` here?
The AC50 was 7.59 µM.

With `CC(C)(C)n1nc(-c2ccc(Cl)cc2)c2c(N)ncnc21` as the molecule, how does the AC50 [1] read?
Its AC50 is > 150 µM (inactive).

Which AC50 [1] does the source give for `O=C(Oc1cccc(/C=N/Nc2nc(Nc3ccccc3)nc(N3CCOCC3)n2)c1)c1ccco1` here?
Its AC50 is 17.6 µM.

With `COc1cccc(C(=O)C(C#N)=C(SC)SC)c1` as the molecule, how does the AC50 [1] read?
Its AC50 is 2.71 µM.

For `CCOC(=O)CSC1=N/C(=C/c2ccc(-n3cncn3)cc2)C(=O)N1C(C)=O`, which AC50 [1] is on record?
Its AC50 is 9.07 µM.

With `COc1cc(/C=C(/C#N)c2nc3ccccc3[nH]2)ccc1OCC(=O)Nc1ccccc1C(C)C` as the molecule, how does the caspase activation [2] read?
Its caspase activation is 1.39% (inactive).

For `C=C1[C@@H](C)[C@H]2[C@H](Cc3ccccc3)NC(=O)[C@]23OC(=O)/C=C\[C@H](O)CCC[C@@H](C)C/C=C/[C@H]3[C@@H]1O`, which AC50 [1] is on record?
Its AC50 is 12.7 µM.

Which AC50 [1] does the source give for `Cn1c(=NC(=O)CCl)sc2ccccc21` here?
Its AC50 is 3.22 µM.

Which AC50 [1] does the source give for `CCc1nnc(NC(=O)c2nc(S(=O)(=O)Cc3ccccc3)ncc2Cl)s1` here?
Its AC50 is > 68 µM (inactive).

Which AC50 [1] does the source give for `Cc1c(C=O)c(C=O)c(C)n1Cc1ccccc1` here?
Its AC50 is 6.11 µM.
